# Source: paper PMC4561207 (Child's nervous system : ChNS : official journal of the …, 2015)
# Test: Adverse events regardless of attribution
# Type: in vivo, human
# In short: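 Children with recurrent/refractory CNS tumours took oral drug once daily, continuously, in 28-day cycles. Dosing was stratified by EIACD use, with start/escalation levels 20–40 mg/m² (no EIACD) or 15–32 mg/m² (EIACD). Monitoring included weekly exam, serum chemistries, CBC and urine protein for 8 weeks, and TSH before each cycle. Events other than hypertension were graded by CTCAE v3, later v4.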
structure (smiles),measurement,setting,value
"COc1cc2c(Oc3ccc4[nH]c(C)cc4c3F)ncnc2cc1OCCCN1CCCC1 [cediranib, Cediranib]","Anemia, events (patients)",grade 3 AE,2(2)
same,"Aspartate aminotransferase increased, events (patients)",grade 3 AE,2(2)
same,"Blurred vision, events (patients)",grade 3 AE,1(1)
same,"Capillary leak syndrome, events (patients)",grade 3 AE,1(1)
same,"Chest wall pain, events (patients)",grade 3 AE,1(1)
same,"Confusion, events (patients)",grade 3 AE,1(1)
same,"Dehydration, events (patients)",grade 3 AE,4(4)
same,"Depressed level of consciousness, events (patients)",grade 3 AE,2(2)
same,"Diarrhea, events (patients)",grade 3 AE,3(3)
same,"Dysphasia, events (patients)",grade 3 AE,2(2)
same,"Enterocolitis, events (patients)",grade 3 AE,1(1)
same,"Eye disorders - Other, specify, events (patients)",grade 3 AE,1(1)
same,"Fatigue, events (patients)",grade 3 AE,4(4)
same,"Headache, events (patients)",grade 3 AE,7(5)
same,"Hydrocephalus, events (patients)",grade 3 AE,2(2)
same,"Hyperkalemia, events (patients)",grade 3 AE,1(1)
same,"Hypermagnesemia, events (patients)",grade 3 AE,1(1)
same,"Hypernatremia, events (patients)",grade 3 AE,2(1)
same,"Hypertension, events (patients)",grade 3 AE,10(10)
same,"Hypertriglyceridemia, events (patients)",grade 3 AE,1(1)
same,"Hypokalemia, events (patients)",grade 3 AE,3(2)
same,"Hyponatremia, events (patients)",grade 3 AE,5(5)
same,"Lipase increased, events (patients)",grade 3 AE,1(1)
same,"Lymphocyte count decreased, events (patients)",grade 3 AE,5(3)
same,"Mucositis oral, events (patients)",grade 3 AE,1(1)
same,"Nausea, events (patients)",grade 3 AE,3(3)
same,"Neutrophil count decreased, events (patients)",grade 3 AE,2(2)
same,"Oral pain, events (patients)",grade 3 AE,2(2)
same,"Palmar-plantar erythrodysesthesia syndrome, events (patients)",grade 3 AE,3(3)
same,"Peripheral motor neuropathy, events (patients)",grade 3 AE,2(2)
same,"Proteinuria, events (patients)",grade 3 AE,3(3)
same,"Reversible posterior leukoencephalopathy syndrome, events (patients)",grade 3 AE,1(1)
same,"Seizure, events (patients)",grade 3 AE,3(3)
same,"Vomiting, events (patients)",grade 3 AE,2(2)
same,"Weight loss, events (patients)",grade 3 AE,1(1)
same,"White blood cell decreased, events (patients)",grade 3 AE,1(1)
same,"Alanine aminotransferase increased, events (patients)",grade 4 AE,1(1)
same,"Aspartate aminotransferase increased, events (patients)",grade 4 AE,1(1)
same,"Hypernatremia, events (patients)",grade 4 AE,2(1)
same,"Hyponatremia, events (patients)",grade 4 AE,1(1)
same,"Hypothyroidism, events (patients)",grade 4 AE,1(1)
same,"Lymphocyte count decreased, events (patients)",grade 4 AE,1(1)
same,"Nervous system disorders - Other, specify, events (patients)",grade 4 AE,1(1)
same,"Papilledema, events (patients)",grade 4 AE,1(1)
same,"Seizure, events (patients)",grade 4 AE,1(1)
same,"Abdominal pain, events (patients)",total AE,11(11)
same,"Acidosis, events (patients)",total AE,7(5)
same,"Alanine aminotransferase increased, events (patients)",total AE,70(30)
same,"Alkaline phosphatase increased, events (patients)",total AE,4(3)
same,"Anal mucositis, events (patients)",total AE,1(1)
same,"Anal pain, events (patients)",total AE,1(1)
same,"Anemia, events (patients)",total AE,7(6)
same,"Anorexia, events (patients)",total AE,15(12)
same,"Arthralgia, events (patients)",total AE,1(1)
same,"Aspartate aminotransferase increased, events (patients)",total AE,45(23)
same,"Back pain, events (patients)",total AE,5(4)
same,"Blood bilirubin increased, events (patients)",total AE,18(10)
same,"Blurred vision, events (patients)",total AE,1(1)
same,"Bone pain, events (patients)",total AE,3(2)
same,"Capillary leak syndrome, events (patients)",total AE,1(1)
same,"Cardiac troponin I increased, events (patients)",total AE,1(1)
same,"Chest wall pain, events (patients)",total AE,2(2)
same,"Cholesterol high, events (patients)",total AE,1(1)
same,"Chronic kidney disease, events (patients)",total AE,1(1)
same,"Confusion, events (patients)",total AE,2(2)
same,"Constipation, events (patients)",total AE,9(4)
same,"Cough, events (patients)",total AE,5(4)
same,"Creatinine increased, events (patients)",total AE,5(3)
same,"Dehydration, events (patients)",total AE,8(7)
same,"Depressed level of consciousness, events (patients)",total AE,2(2)
same,"Depression, events (patients)",total AE,3(3)
same,"Diarrhea, events (patients)",total AE,63(32)
same,"Dizziness, events (patients)",total AE,5(3)
same,"Dry mouth, events (patients)",total AE,1(1)
same,"Dry skin, events (patients)",total AE,1(1)
same,"Dyspepsia, events (patients)",total AE,4(4)
same,"Dysphasia, events (patients)",total AE,3(3)
same,"Edema face, events (patients)",total AE,1(1)
same,"Edema limbs, events (patients)",total AE,2(2)
same,"Endocrine disorders - Other, specify, events (patients)",total AE,2(2)
same,"Enterocolitis, events (patients)",total AE,1(1)
same,"Epistaxis, events (patients)",total AE,6(5)
same,"Eye disorders - Other, specify, events (patients)",total AE,2(2)
same,"Fatigue, events (patients)",total AE,25(20)
same,"Fecal incontinence, events (patients)",total AE,2(2)
same,"Fever, events (patients)",total AE,3(3)
same,"Flushing, events (patients)",total AE,3(1)
same,"GGT increased, events (patients)",total AE,1(1)
same,"Gastritis, events (patients)",total AE,2(2)
same,"Gastrointestinal disorders - Other, specify, events (patients)",total AE,2(2)
same,"Headache, events (patients)",total AE,38(19)
same,"Hematuria, events (patients)",total AE,5(3)
same,"Hemoglobin increased, events (patients)",total AE,12(6)
same,"Hoarseness, events (patients)",total AE,1(1)
same,"Hydrocephalus, events (patients)",total AE,4(3)
same,"Hypercalcemia, events (patients)",total AE,6(3)
same,"Hyperglycemia, events (patients)",total AE,22(16)
same,"Hyperkalemia, events (patients)",total AE,4(4)
same,"Hypermagnesemia, events (patients)",total AE,15(9)
same,"Hypernatremia, events (patients)",total AE,16(5)
same,"Hypertension, events (patients)",total AE,59(38)
same,"Hyperthyroidism, events (patients)",total AE,2(2)
same,"Hypertriglyceridemia, events (patients)",total AE,1(1)
same,"Hypoalbuminemia, events (patients)",total AE,34(17)
same,"Hypocalcemia, events (patients)",total AE,26(16)
same,"Hypoglycemia, events (patients)",total AE,6(5)
same,"Hypokalemia, events (patients)",total AE,23(18)
same,"Hypomagnesemia, events (patients)",total AE,9(7)
same,"Hyponatremia, events (patients)",total AE,29(13)
same,"Hypophosphatemia, events (patients)",total AE,21(13)
same,"Hypothyroidism, events (patients)",total AE,21(15)
same,"Hypoxia, events (patients)",total AE,1(1)
same,"INR increased, events (patients)",total AE,1(1)
same,"Intracranial hemorrhage, events (patients)",total AE,4(4)
same,"Investigations - Other, specify, events (patients)",total AE,2(2)
same,"Joint effusion, events (patients)",total AE,1(1)
same,"Leukoencephalopathy, events (patients)",total AE,1(1)
same,"Lipase increased, events (patients)",total AE,2(1)
same,"Lymphocyte count decreased, events (patients)",total AE,31(13)
same,"Malaise, events (patients)",total AE,3(1)
same,"Mucositis oral, events (patients)",total AE,4(4)
same,"Myalgia, events (patients)",total AE,3(3)
same,"Nausea, events (patients)",total AE,25(16)
same,"Nervous system disorders - Other, specify, events (patients)",total AE,4(4)
same,"Neutrophil count decreased, events (patients)",total AE,23(11)
same,"Non-cardiac chest pain, events (patients)",total AE,3(3)
same,"Oral pain, events (patients)",total AE,4(4)
same,"Pain in extremity, events (patients)",total AE,9(7)
same,"Pain, events (patients)",total AE,4(4)
same,"Palmar-plantar erythrodysesthesia syndrome, events (patients)",total AE,17(7)
same,"Papilledema, events (patients)",total AE,1(1)
same,"Pericardial effusion, events (patients)",total AE,1(1)
same,"Peripheral motor neuropathy, events (patients)",total AE,4(4)
same,"Platelet count decreased, events (patients)",total AE,26(18)
same,"Pleural effusion, events (patients)",total AE,1(1)
same,"Proteinuria, events (patients)",total AE,40(21)
same,"Rash acneiform, events (patients)",total AE,2(2)
same,"Rash maculo-papular, events (patients)",total AE,6(5)
same,"Rectal pain, events (patients)",total AE,1(1)
same,"Renal and urinary disorders - Other, specify, events (patients)",total AE,1(1)
same,"Respiratory, thoracic and mediastinal disorders - Other, specify, events (patients)",total AE,2(2)
same,"Reversible posterior leukoencephalopathy syndrome, events (patients)",total AE,2(1)
same,"Seizure, events (patients)",total AE,7(6)
same,"Serum amylase increased, events (patients)",total AE,1(1)
same,"Skin and subcutaneous tissue disorders - Other, specify, events (patients)",total AE,2(2)
same,"Skin ulceration, events (patients)",total AE,2(2)
same,"Stomach pain, events (patients)",total AE,3(3)
same,"Urinary frequency, events (patients)",total AE,2(2)
same,"Urinary retention, events (patients)",total AE,3(3)
same,"Vascular disorders - Other, specify, events (patients)",total AE,2(2)
same,"Voice alteration, events (patients)",total AE,2(2)
same,"Vomiting, events (patients)",total AE,41(21)
same,"Weight loss, events (patients)",total AE,5(5)
same,"White blood cell decreased, events (patients)",total AE,23(14)
